Source: PubChem BioAssay (several laboratories)
Only some compounds are listed: those with a hit (about 1.5% of all), similar ones and a draw of the others.
Arrestin-AP2 inh – blocks beta-arrestin peptide binding to AP2 adaptin. AID 504490. FITC-arrestin peptide / GST-AP2 beads, flow cytometry; AP2 beta2 appendage carries R879A mutation. 340,000 compounds, 0.31% hits. inhibition, % at 10 µM;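 active = inhibition above a set limit, near 3 SD of compounds lacking own fluorescence, cut at about 54% in these data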
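system = GST-tagged AP2 beta2-adaptin appendage (R879A) on 4 µm glutathione beads | reagent = FITC-labelled arrestin peptide probe, 50 nM final | schedule = compound with beads 12 min RT, then probe 1 h RT | signal = HyperCyt-sampled flow cytometry, FL1 channel, ex 488/em 535 nm | read-out = percent response from loss of bead-bound FITC fluorescence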
Pemphigus Ab inh – inhibitors of pemphigus antibody binding to human desmoglein-3 | P32926 | DSG3-coupled beads, scFv-anti-DSG3-GFP binding, flow cytometry; hits give low values | binding (percent of control), % at 10 µM | 310,000 compounds, 0.48% hits | AID 588358;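 active = binding more than 3 SD below its plate's average and above zero; inconclusive = below that plate limit but binding exactly zero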;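 note: hits lower antibody fragment binding to DSG3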
LANA-H2A inh – blocks KSHV LANA binding to histone H2A/H2B | 320,000 compounds, 0.6% hits | inhibition, % (no concentration beside the values) | cell-free LANA-H2A/H2B peptide, fluorescence polarization | AID 2629; in the data active = inhibition mostly above about 10%, no sharp cut-off; inactive = mostly below about 6.7%
Target sequence (Q9QR71 whole entry, looked up): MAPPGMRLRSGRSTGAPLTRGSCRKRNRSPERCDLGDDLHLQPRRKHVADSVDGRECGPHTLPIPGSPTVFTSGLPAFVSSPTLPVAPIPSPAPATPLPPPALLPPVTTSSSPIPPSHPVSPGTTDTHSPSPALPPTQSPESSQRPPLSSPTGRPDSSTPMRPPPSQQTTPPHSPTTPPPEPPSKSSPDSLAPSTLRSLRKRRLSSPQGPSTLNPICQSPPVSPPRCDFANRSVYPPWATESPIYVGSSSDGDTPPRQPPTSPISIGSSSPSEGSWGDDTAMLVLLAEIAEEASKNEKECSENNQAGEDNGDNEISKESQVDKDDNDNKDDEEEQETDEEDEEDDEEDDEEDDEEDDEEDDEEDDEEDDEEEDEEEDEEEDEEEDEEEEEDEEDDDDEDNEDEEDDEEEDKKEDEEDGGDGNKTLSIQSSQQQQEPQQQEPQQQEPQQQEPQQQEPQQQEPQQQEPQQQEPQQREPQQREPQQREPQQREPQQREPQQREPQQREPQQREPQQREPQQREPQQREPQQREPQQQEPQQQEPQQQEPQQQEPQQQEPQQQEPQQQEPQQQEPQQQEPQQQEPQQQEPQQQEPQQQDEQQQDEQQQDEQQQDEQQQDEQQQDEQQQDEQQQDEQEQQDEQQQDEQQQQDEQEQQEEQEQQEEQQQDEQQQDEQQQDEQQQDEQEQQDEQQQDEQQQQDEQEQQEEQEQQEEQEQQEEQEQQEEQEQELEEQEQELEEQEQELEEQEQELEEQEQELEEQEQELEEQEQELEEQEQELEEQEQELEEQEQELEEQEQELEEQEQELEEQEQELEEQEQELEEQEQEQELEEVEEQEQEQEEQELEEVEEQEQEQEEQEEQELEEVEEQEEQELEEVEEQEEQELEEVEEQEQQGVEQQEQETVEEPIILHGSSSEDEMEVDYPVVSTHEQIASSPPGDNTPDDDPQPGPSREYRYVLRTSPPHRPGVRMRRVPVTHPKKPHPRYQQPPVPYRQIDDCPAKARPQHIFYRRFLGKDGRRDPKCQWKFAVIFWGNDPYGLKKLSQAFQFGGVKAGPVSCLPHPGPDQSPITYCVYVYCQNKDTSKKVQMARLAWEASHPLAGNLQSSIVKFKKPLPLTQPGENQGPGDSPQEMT
T cell HTS – T cell immune modulation candidate | 2C CD8+ T cell-vesicle binding, flow cytometry; hits give low values | response (vesicle binding), % at 7 µM | 330,000 compounds, 0.068% hits;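 active = response, share of CD8 T cells binding vesicles, and their 90th percentile fluorescence all below set limits, cut at about 80% in these data, passing the limit was not always enough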;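 note: values below 100% mean blocked vesicle binding to the CD8+ T cells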
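Material: murine 2C transgenic CD8+ T lymphocytes / Also added: QL9-peptide-loaded Drosophila micro-vesicles bearing Ld, ICAM-1 and B7-1 / Schedule: binding step 1.5 h, 37 °C, antibody labelling 20 min, ice / Signal: flow cytometry, PE anti-B7-1 (FL2) versus Alexa647 anti-CD8 (FL8), PFA-fixed / Evaluation: percent CD8+ FL2 mean versus row control / Benchmarks: naked versus QL9-loaded vesicles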
HDAC3 inh – human HDAC3 inhibition; O15379; recombinant HDAC3, fluorogenic peptide/trypsin coupled, fluorescence; inhibition, % at 8.3 µM; 320,000 compounds, 0.15% hits; AID 2718; in the data active = inhibition above about 26%, passing the limit was not always enough; inconclusive = no clear call, values can overlap the other calls
Numbers stand for hits; . = inactive; ? = inconclusive; / = not tested or not shown; + = active, no number; ! = not active in a repeat.

SMILES	Arrestin-AP2 inh	Pemphigus Ab inh	LANA-H2A inh	T cell HTS	HDAC3 inh
COc1ccc(N2CSC3=C(C#N)C(c4cc(OC)ccc4OC)CC(=O)N3C2)c(OC)c1 (stereo not drawn)	.	.	.	.	42
O=C(NCc1cccnc1)c1ccc(-c2cc(Cl)ccc2Cl)o1	.	.	.	.	.
CN(Cc1ccco1)C(=O)C1CCCN(c2ncnc3c2nc2n3CCCCC2)C1 (stereo not drawn)	.	.	.	.	.
COc1ccc(CC(=O)NC2CC2)cc1OC	.	.	.	.	.
O=c1ccc(Cl)nn1-c1ccccc1	.	.	.	.	.
COc1cc(NC(=O)c2cc(-c3ccccc3Cl)on2)cc(OC)c1OC	.	.	.	.	.
COc1ccc(NC2CCCN(C(=O)CCN3Cc4ccccc4C3=O)C2)cc1 (stereo not drawn)	.	.	21	.	.
O=C(CSc1nnnn1-c1cccc(F)c1)Nc1nc2ccccc2s1	.	11.4	.	.	.
C/C(=N\Nc1ccccc1C(=O)O)c1ccncc1	.	.	.	.	.
O=C1Nc2ccccc2C12OCCS2 (stereo not drawn)	/	/	.	0.0	.
C/C(=N\Nc1ccccc1[N+](=O)[O-])c1ccccc1O	.	.	.	.	.
Clc1ccc2nc(C(Cl)(Cl)Cl)[nH]c2c1	/	.	/	/	/
C[C@H]1CN([C@@H](C)CO)C(=O)CCCn2nncc2CO[C@H]1CN(C)C(=O)Nc1ccnc(N2CCOCC2)c1	/	.	/	/	/
Cc1cc(Cl)ccc1OCCCC(=O)NO	.	.	.	.	77
CCSc1nnc(NC(=O)CSc2nnc(CNC(=O)c3ccc(OC)cc3)o2)s1	.	-2.6	.	.	.
N/C(=N\OC(=O)c1cccc2ccccc12)c1ccccn1	.	.	40.5	.	.
O=C(Nc1ccccc1N1CCCC1)c1ccc(Br)o1	.	.	.	.	.
CC(N=C(NC#N)Nc1ccncc1)C(C)(C)C (stereo not drawn)	.	.	48.0!	.	.
CCC1CCCCN1C(=O)COc1ccc2c3c(c(=O)oc2c1)CCC3 (stereo not drawn)	.	.	31.5	.	.
CCN(Cc1cccs1)C(=O)CN1CCN(S(=O)(=O)c2ccc3c(c2)OCCCO3)CC1	.	.	/	/	/
Oc1[nH]c2ccccc2c1C1=NCCCC1	.	.	21.1	.	.
NC(=S)N=Nc1ccc(O)cc1	.	/	/	/	/
C[C@H](CO)N1C[C@H](C)[C@@H](CN(C)Cc2ccncc2)Oc2c(NC(=O)Cc3ccccc3)cccc2C1=O	.	.	.	.	.
O=C(NC(=S)Nc1ccc(NC(=O)c2cccs2)cc1)c1cc2ccccc2o1	.	70	.	.	.
CN(CC(=O)O)S(=O)(=O)c1ccc(F)cc1	.	.	.	.	.
SMILES	Arrestin-AP2 inh	Pemphigus Ab inh	LANA-H2A inh	T cell HTS	HDAC3 inh
Cc1ccc(-c2nn(CCC(=O)NN3CCOCC3)c(=O)c3ccccc23)cc1	.	.	.	.	.
CCCCNC(=S)Nc1ccccc1Cc1ccccc1	.	95.7	.	.	.
COc1ccc(-c2csc(Nc3ccc(S(N)(=O)=O)cc3)n2)cc1	.	88	.	.	.
C=CCC[C@@H](Cc1ccc(F)cc1)C(=O)OC[C@@H]1CCCN1C(=O)[C@@H](CC=C)CC(=O)N[C@@H](CO)Cc1ccccc1	.	.	.	.	35.1
CCOC(=O)C(C)C(C)=O (stereo not drawn)	.	.	15	.	.
COc1ccc(/C=N/Nc2nnc(Cc3ccc(OC)c(OC)c3)c(=O)[nH]2)cc1OC	.	.	.	.	.
COc1ccc(-c2noc(CCC(=O)N3CCN(c4cccc(Cl)c4)CC3)n2)cc1	.	.	/	/	/
Cc1ccccc1NC(=S)c1ccc2ccccc2n1	.	78.5	.	.	.
NC(=N\N=Cc1ccco1)/C(N)=N/N=Cc1ccco1	.	.	/	/	/
Cc1cccc(NC(=O)CN2C(=O)N/C(=C\c3ccc(-c4cccc(C(=O)O)c4)o3)C2=O)c1	.	.	113	.	.
O=C(NCC(O)c1ccccc1)c1ccc(Cl)c(S(=O)(=O)N2CCCCC2)c1 (stereo not drawn)	.	.	.	.	.
CSc1nccc(Oc2cncc(Cl)c2)n1	.	.	11	.	.
CN(C)c1nc(N(C)C)nc(N(C)C)n1	.	/	19!	.	.
O=C(COC(=O)c1ccc(S(=O)(=O)N2CCCC2)cc1)NCc1ccc(Cl)cc1	.	71	.	.	.
Cc1cc(S(=O)(=O)N2CCN(Cc3ccccc3)CC2)c(C)s1	.	.	.	74.3	.
COc1cc(C(=O)Nc2nc3ccc(S(C)(=O)=O)cc3s2)cc(OC)c1C	.	.	.	.	.
O=[N+]([O-])c1ccccc1N(S(=O)(=O)c1ccccc1)S(=O)(=O)c1ccccc1	.	.	/	/	/
C=CC[C@@H](CC(=O)N(CCO)Cc1ccccc1)C(=O)N[C@@H](COC(=O)[C@H](CC=C)CC(=O)OC(C)(C)C)Cc1c[nH]c2ccccc12	.	.	.	.	32.9
CC1OC(c2ccccc2)OC2COC(c3ccccc3)OC12 (stereo not drawn)	.	-6.5	/	/	/
COCCN(CCOC)S(=O)(=O)c1ccc(C(=O)Nc2nnc(C3CC3)o2)cc1	.	.	+	.	.
CCOC(=O)C1CCN(S(=O)(=O)c2cccc(C(=O)Nc3ccccc3)c2)CC1	.	/	.	.	.
COC(=O)C1CCN(S(=O)(=O)CCNC(=O)c2ccccc2)CC1	/	.	/	/	/
C=CC[C@@H](CC(=O)N(CCO)Cc1ccccc1)C(=O)N[C@H](COC(=O)[C@@H](CC=C)CC(=O)OC(C)(C)C)Cc1ccccc1	.	.	/	.	/
O=S(=O)(Nc1ccc2c(c1)OCCO2)c1cccc(F)c1	.	.	.	.	.
CCN(CC(=O)Nc1c(F)cccc1F)C(=O)c1cccc(S(=O)(=O)N2CCCc3ccccc32)c1	.	.	/	/	/
SMILES	Arrestin-AP2 inh	Pemphigus Ab inh	LANA-H2A inh	T cell HTS	HDAC3 inh
C=CCC[C@@H](Cc1ccc(F)cc1)C(=O)OCCNC(=O)[C@@H](CC=C)CC(=O)N[C@@H](CO)Cc1ccccc1	.	.	25.7	.	.
CCCc1nnc(NC(=O)CCC(=O)NC2CCCc3ccccc32)s1 (stereo not drawn)	.	39	.	.	.
CC[N+](C)(C)c1cccc(O)c1	.	.	20!	.	.
CCc1ccccc1N(C(=O)c1snc(C(N)=O)c1N)C(C(=O)NCC1CCCO1)c1ccc(C)o1 (stereo not drawn)	.	/	.	.	.
Nc1ccc(-c2c3ccc(=O)cc-3oc3cc(O)ccc23)c(C(=O)O)c1	.	.	65	.	?
CC(Oc1ccc(Br)cc1)C(=O)N1CCN(c2ccccn2)CC1 (stereo not drawn)	.	.	.	.	.
CSc1nccc(Oc2ccccc2Cl)n1	.	.	.	.	.
CSCCC(NC(=O)C12CC3CC(CC(C3)C1)C2)C(=O)OCC(=O)c1ccc(Cl)cc1 (stereo not drawn)	.	/	.	.	.
